Hits are enriched below; roughly 2% of the tested compounds scored in any of these assays.
Scp-1 inhibitor = Scp-1 phosphatase inhibitors, primary screen, biochemical, colorimetric, uHTS; Carboxy-terminal domain RNA polymerase II polypeptide A small phosphatase 1 (Homo …; Recombinant Scp1, phosphopeptide, malachite green phosphate absorbance; inhibition, % at 20 µM; 340,000 compounds, 0.88% hits; AID 493091, 2011;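 active = inhibition above about 50% at 20 µM, limit read from the data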;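 note: plate controls were DMSO wells with enzyme for no effect and wells lacking enzyme for full effect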
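Material – SCP-1 phosphatase catalytic domain, residues 76-261 · Buffer or medium – Acidic Tris acetate buffer with magnesium and detergent · Also added – Phospho 17-mer peptide substrate · Compound – single 20 µM dose, 1% DMSO · Times – 45 min room-temperature reaction, 5 min colour, 30 min stabiliser · Technique – Phosphate-binding colour reagent, absorbance read at 630 nm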
CSN inh = inhibitors of CSN-mediated cullin deneddylation, primary screen, biochemical, fluorescence polarization, uHTS. COP9 signalosome complex subunit 5 (Homo sapiens), Q92905. Purified CSN, SCF-Nedd8-OG deneddylation. inhibition, % at 12.5 µM. 360,000 compounds, 0.38% hits. AID 651999, 2013;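 active = pattern-corrected inhibition above about 35%, with an unprinted fluorescence ratio check between 0.5 and 1.5, limit read from the data, passing the limit was not always enough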;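 note: 0% = enzyme with substrate and 100% = substrate without enzyme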
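Schedule: reaction 90 min, room temperature / Assay system: HEK293T-derived human Csn5 enzyme / Input: Csn5 at 0.24 nM final / Measure: inhibition of Csn5 cleavage, % / Control set: substrate-only high control, full reaction low control / Technique: fluorescence polarization of the substrate / Buffer or medium: Tris/NaCl/DTT buffer, pH 7.5 / Reagent: SCFSkp2-Nedd8OG substrate at 10 nM final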
STEP inh = STEP phosphatase inhibitors, primary screen, biochemical, fluorescence intensity, uHTS | recombinant STEP, OMFP fluorogenic substrate | Tyrosine-protein phosphatase non-receptor type 5 (Homo sapiens), P54829 | 360,000 compounds, 0.25% hits | AID 588621, 2011 | inhibition, % at 20 µM;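 active = inhibition at 20 µM, scaled per plate between control wells, above about 37%, limit read from the data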;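 note: 0% = DMSO with enzyme and substrate and 100% = substrate only without enzyme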
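Test system: STEP tyrosine phosphatase / Reagent: OMFP at 25 µM / Doses: 20 µM, 1% DMSO / Read-out: percent inhibition scaled to no-enzyme and uninhibited-enzyme controls, plate-pattern corrected / Detection: FITC-channel fluorescence of OMFP product / Medium: Bis-Tris buffer pH 6.0, 2.5 mM DTT, 0.005% Tween 20 / Schedule: 20 min at room temperature, dark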
LMPTP block = LMPTP phosphatase inhibitors, primary screen, biochemical, fluorescence intensity, uHTS; recombinant LMPTP-A, OMFP fluorogenic substrate; inhibition, % at 20 µM; AID 651560, 2012; 360,000 compounds, 0.22% hits;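 active = compounds that cut the enzyme signal by at least half of the control window in the single-dose screen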;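 note: plate controls were DMSO wells with enzyme plus substrate for no effect and substrate without enzyme for full effect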
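Assay system: LMPTP-A, protein tyrosine phosphatase of low molecular weight / Medium: pH 6.0 Bis-Tris buffer with DTT and Triton X-100 / Schedule: 50 min enzyme reaction at room temperature, protected from light / Measured by: endpoint fluorescence intensity from OMFP dephosphorylation / Read-out basis: % inhibition relative to no-enzyme and uninhibited control wells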
SUMO1-SIM PPI = modulators of SUMO1 protein-protein interactions, primary screen, biochemical, uHTS | Small ubiquitin-related modifier 1 (Homo sapiens), P63165 | SUMO1 binding to a labelled peptide, TR-FRET, 1 h | inhibition, % at 20 µM | 360,000 compounds, 0.33% hits | AID 602429, 2012; in the data active = inhibition above about 37%
DNMT1 block = human DNMT1 methyltransferase inhibitors, primary screen, biochemical, molecular beacon, fluorescence, HinP1I cleavage, uHTS. DNA (cytosine-5)-methyltransferase 1 (Homo sapiens), P26358. inhibition (reported as % activation of signal), % at 10 µM. 360,000 compounds, 0.83% hits; in the data active = inhibition above about 50%
Scp-1 conf = Scp-1 phosphatase inhibitors, retest, confirmation, biochemical, colorimetric, single concentration. shares compounds with Scp-1 inhibitor. recombinant SCP-1 catalytic domain, phosphate release, malachite green absorbance. inhibition, % at 20 µM. 2,500 compounds, 61% hits;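 note: plate controls were DMSO with enzyme for no effect and buffer wells lacking enzyme for full effect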
MG interference = colorimetric readout interference by compounds, confirmation, artefact control for Scp-1 inhibitor project, biochemical, single concentration. shares compounds with Scp-1 inhibitor. Colorimetric interference counterscreen, malachite green absorbance 630 nm. apparent inhibition (interference), % at 20 µM. 2,500 tested, under 10 active;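 note: compounds added after enzyme reaction finished so only phosphate colour detection is probed; plate controls were DMSO wells with completed Scp-1 reaction for no effect and substrate wells lacking enzyme for full effect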
Scp1 DSF = Scp-1 binding by thermal shift, confirmation, orthogonal assay for Scp-1 inhibitor project, biophysical, differential scanning fluorimetry; shares compounds with Scp-1 inhibitor; Recombinant SCP1, Sypro Orange thermal shift Tm; thermal shift relative to vanadate control, % at 40 µM; 1,500 compounds, 25% hits; AID 540329, 2011;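 active = substances whose mean melting-temperature shift, as a percentage of the reference inhibitor's shift, reaches about 5.3%, limit read from the data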;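 note: 0% = Tm of DMSO wells and 100% = Tm with sodium orthovanadate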
Starred values were filed as active, the others as inactive; · = no result shown; ! = a repeat was not active.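 Rule for the calls, unless noted: active = inhibition of at least 30% at 20 µM; inactive = the rest.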

SMILES	Scp-1 inhibitor	CSN inh	STEP inh	LMPTP block	SUMO1-SIM PPI	DNMT1 block	Scp-1 conf	MG interference	others
COc1ccc2cc(C(=O)Nc3ccc(S(N)(=O)=O)cc3)sc(=O)c2c1OC	73*	-2	10	6	-29	1	38*	-22	Scp1 DSF=-4
O=C(O)COc1ccc2c(c1)O/C(=C\c1ccco1)C2=O	75*	32	77*	2	7	69*	70*	6	Scp1 DSF=7.5*
Cc1ccc2[nH]c3c(=O)n(CC(=O)NCc4ccco4)ncc3c2c1	52*	7	-1	6	6	24	4	-13
Cc1ccc2nc(Cl)c(/C=N/NC(=O)c3ccccc3O)cc2c1	72*	-11	2	3	6	-3	21	-5
O=C(CN1C(=O)NC(CCc2ccccc2)C1=O)N1CCCCCC1 (stereo not drawn)	-5	4	-4	-1	1	4	·	·
CCc1ccc(-n2cccc2/C=C2/C(=N)N3C(=NC2=O)SN=C3S(C)(=O)=O)cc1	48	23	3	9	-9	28	·	·
COc1cc(NC(=O)Cn2nc(C(F)(F)F)c(Br)c2C)cc([N+](=O)[O-])c1	-4	3	-2	2	-4	-3	·	·
CCOc1ccc(/C=C/C(=O)c2ccccc2)cc1	-14	3	1	1	-11	2	·	·
Cn1cnnc1SCC(=O)Nc1nc(-c2ccccc2)cs1	-4	-11	-1	-2	1	2	·	·
CCNC(=O)C1CCCN(C(=O)C(c2ccccc2)c2ccccc2)CC1 (stereo not drawn)	·	5	2	0	1	-1	·	·
CCOc1ccc(S(=O)(=O)NCc2ccccc2Cl)cc1C(N)=O	0	-1	-4	-1	2	-3	-21	-19
COc1ccc(S(=O)(=O)Cc2ccc(C(=O)O)o2)cc1	0	7	2	-1	0	3	·	·
COC(=O)c1ccc(/C=N/NC(=O)c2cccc(F)c2)cc1	87*	-1	8	-1	-15	0	48*	-18	Scp1 DSF=-11
COc1ccc(S(=O)(=O)N2CCCC2)cc1C(C)C	53*	-1	-1	0	-3	-1	-10	-14
Cc1ccc(NC(=O)CN2CCCC2c2cccn2C)c(Br)c1 (stereo not drawn)	-6	-2	0	1	1	-1	·	·
COc1ccc(C(c2c(C)[nH]n(C(N)=S)c2=O)C(C#N)C#N)cc1 (stereo not drawn)	-10	0	0	-1	-2	-1	·	·
C/C(=N\NC(=O)c1cc(Br)ccc1O)c1cccc(NC(=O)c2ccccc2F)c1	86*	-3	9	4	15	2	79*	-13	Scp1 DSF=5.8*
COc1ccc(/C=C/C(=O)Oc2cccc(/C=N/NC(=O)c3cccc(F)c3)c2)cc1	87*	9	0	5	1	4	37*	-11	Scp1 DSF=-12
O=C(O)CC(NC(=O)OCc1ccccc1)c1ccccc1 (stereo not drawn)	73*	-2	4	-4	-5	-1	-23	-22

From PubChem BioAssay
